Kir21 block – inhibitors of mouse Kir2.1 inward-rectifier potassium channel; B-score at 10 µM; HEK293-Kir2.1, FluxOR thallium flux fluorescence; active compounds read low; AID 1672, 2009; hit rate 0.85% among 310,000; Inward rectifier potassium channel 2 (Mus musculus), P35561;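 active = fluorescence ratio B-score at or below minus 3 SD of library scores, with starting-brightness B-score within 2 SD, cut at about -4.2 in these data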;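 note: channel flux triggered by added potassium and thallium sulfate stimulus; B-score of peak minus minimum fluorescence over baseline after thallium stimulus; more negative B-score means stronger Kir2.1 block with less thallium influx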
KCNK9 block – KCNK9 potassium channel inhibitors, primary screen, HEK293 cells, thallium flux; Potassium channel subfamily K member 9 (Homo sapiens), Q9NPC2; FluxOR thallium flux fluorescence; active compounds read low; hit rate 1.2% among 310,000; B-score at 10 µM;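 active = ratio B-score over 3 SD below the library mean, with starting fluorescence within 5 SD of its mean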;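 note: negative B-score means less thallium flux so channel inhibition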
KCNQ1 inh – inhibitors of human KCNQ1 channel, primary screen, cell-based, thallium flux, high-throughput. AID 2642, 2010. hit rate 1.3% among 310,000. CHO-K1 KCNQ1, FluxOR thallium flux fluorescence; active compounds read high. B-score at 10 µM. Potassium voltage-gated channel subfamily KQT member 1 (Homo sapiens), P51787;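 active = compounds whose thallium flux B-score, printed positive for inhibition, exceeds three library SD while starting fluorescence stays within three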;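 note: channel opened by potassium depolarization with thallium stimulus after 20 min compound exposure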
Target sequence (P51787 whole entry, looked up): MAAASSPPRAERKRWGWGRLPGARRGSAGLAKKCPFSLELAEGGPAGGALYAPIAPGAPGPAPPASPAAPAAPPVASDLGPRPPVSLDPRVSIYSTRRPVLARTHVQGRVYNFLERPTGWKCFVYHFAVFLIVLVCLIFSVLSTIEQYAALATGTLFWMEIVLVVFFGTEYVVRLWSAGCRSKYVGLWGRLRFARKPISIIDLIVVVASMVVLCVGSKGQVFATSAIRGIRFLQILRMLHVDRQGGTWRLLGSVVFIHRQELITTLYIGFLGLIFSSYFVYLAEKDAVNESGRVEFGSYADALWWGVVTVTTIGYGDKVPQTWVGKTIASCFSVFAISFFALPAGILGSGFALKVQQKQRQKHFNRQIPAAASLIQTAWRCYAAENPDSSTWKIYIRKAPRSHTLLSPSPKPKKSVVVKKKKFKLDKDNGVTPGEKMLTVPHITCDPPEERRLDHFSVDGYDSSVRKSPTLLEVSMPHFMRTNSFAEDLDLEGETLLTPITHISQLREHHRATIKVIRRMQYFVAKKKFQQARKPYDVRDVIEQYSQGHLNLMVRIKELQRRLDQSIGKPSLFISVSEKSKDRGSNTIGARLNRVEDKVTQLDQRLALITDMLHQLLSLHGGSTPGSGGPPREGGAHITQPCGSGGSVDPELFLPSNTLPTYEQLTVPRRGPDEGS
hERG rescue – hERG rescue from dofetilide block, primary screen, cell-based, CHO-hERG, FluxOR thallium flux, dofetilide IC70. dofetilide IC70 present. activation (rescue from dofetilide block), less the hit threshold, % at 10 µM. hit rate 0.51% among 310,000. AID 1511, 2009;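 active = activation above the mean of controls blocked by dofetilide plus 5 SD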;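 note: thallium influx through hERG after potassium depolarization seen as dye fluorescence rise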
KCNQ1 act – potentiators or activators of KCNQ1 channel, primary screen, cell-based, thallium flux, high-throughput. AID 2648, 2010. CHO-K1 KCNQ1, thallium flux FluxOR fluorescence; active compounds read high. Potassium voltage-gated channel subfamily KQT member 1 (Homo sapiens), P51787. B-score at 10 µM. hit rate 0.35% among 310,000;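 active = fluorescence ratio B-score, a plate-corrected score, at least three library SD, with initial intensity B-score within 5 SD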
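assay system = CHO-K1 cells stably expressing KCNQ1 | medium = assay buffer, equal DMSO in all wells | timing = 37 °C overnight plating, 90-min dark dye load, 20-min compound pretreatment | measured by = kinetic FluxOR thallium fluorescence, 10-s 1-Hz baseline, 110-s post-stimulus read | measure = fluorescence change relative to baseline, converted to B score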
KCNK3 block – human KCNK3 channel inhibitors, primary screen, CHO cells, FluxOR thallium flux, B-score. Potassium channel subfamily K member 3 (Homo sapiens), O14649. B-score at 10 µM. AID 602410, 2012. hit rate 0.84% among 340,000. FluxOR fluorescence; active compounds read low;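 active = B-score under library mean minus 4 SD, starting fluorescence ratio at most library mean plus 5 SD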;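 note: more negative B-score means stronger inhibition of thallium flux through KCNK3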
KCNK9 block conf – KCNK9 potassium channel inhibitors, confirmation, HEK293 cells, thallium flux, duplicate; shares compounds with KCNK9 block; FluxOR thallium flux fluorescence; hit rate 43% among 4,900; inhibition, % at 10 µM;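 active = thallium signal inhibited by more than 5 SD of the compound-free buffer control wells, on both duplicate plates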
Kir21 sel – mouse Kir2.1 channel inhibition, confirmation, selectivity assay for KCNK9 modulator project, cell-based, HEK293, thallium flux; Kir2.1 cells, FluxOR thallium flux fluorescence; shares compounds with KCNK9 block; AID 492993, 2010; inhibition, % at 10 µM; hit rate 4% among 4,900;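 active = thallium signal drop more than 5 SD beyond the mean of the no-compound control wells, seen in both duplicate plates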;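 note: signal is fluorescence rise after thallium addition divided by baseline fluorescence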
KCNK9 uninduced – thallium flux in non-induced HEK293 cells, confirmation, counter-screen for KCNK9 inhibitor project, cell-based, second counter screen, non-induced KCNK9-HEK293 | hit rate 40% among 4,900 | shares compounds with KCNK9 block | inhibition, % at 10 µM | FluxOR thallium flux;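 active = thallium signal drop beyond 5 SD of the untreated control mean, on both duplicate plates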
Of the large screens only hits and unclear results are named; the others gave an inactive call (follow-up assays come after a bar, where shown). The list is not random: actives were taken first. Their share in the collection is about 3.7%.

CC(C)CCC(C)NC(=O)CN1C(=O)NC(C)(c2ccc3ccccc3c2)C1=O (centres undefined)	none
Cc1ccc(CNC(=O)Cn2cnc3c(OCc4ccccc4)ncnc32)o1	none (no result: Kir21 block, KCNK9 block, KCNQ1 inh, hERG rescue, KCNQ1 act)
Cc1ccc(-n2c(C)cc(C(=O)Cn3nc(C(=O)O)c4ccccc4c3=O)c2C)cc1	none
COc1ccc(CN(Cc2cccn2C)S(=O)(=O)c2cccc(C(F)(F)F)c2)cc1	KCNK9 block -8.8, KCNQ1 inh 6 | KCNK9 block conf 46% | Kir21 sel inactive | KCNK9 uninduced 34%
Cc1cccc(C(=O)NNC(=O)CSc2nnc(C3CC3)n2C)c1	none
CC(C)(C)OC(=O)[C@H](Cc1ccccc1)NC(=O)c1nc[nH]c1C(=O)N1CCc2ccccc2C1	none | KCNK9 block conf inactive | Kir21 sel inactive | KCNK9 uninduced inactive
Cc1ncsc1C(=O)N1N=C2/C(=C/c3ccc(N4CCOCC4)cc3)CCCC2C1c1ccc(N2CCOCC2)cc1 (centres undefined)	none
C[n+]1ccn(CC(=O)c2cc(C(C)(C)C)c(O)c(C(C)(C)C)c2)c1	none
Cc1ccc(NC(=O)Cc2ccccc2)cc1S(=O)(=O)N1CCOCC1	none (no result: Kir21 block, KCNK9 block, KCNQ1 inh, hERG rescue, KCNQ1 act)
COc1ccc2c(c1)C1=NN(/C(C)=C/C(C)=O)C(c3cccc(F)c3)C1CC2 (centres undefined)	KCNK9 block -11.6 | KCNK9 block conf 44.0% | Kir21 sel inactive | KCNK9 uninduced 33.0%
CN(Cc1ccccc1)C(=O)CSc1nc2ccccc2c(=O)n1Cc1ccco1	none | KCNK9 block conf inactive | Kir21 sel inactive | KCNK9 uninduced inactive
Cc1ccc(C(=O)CSc2nc3ccccc3c(=O)n2-c2ccccc2)s1	none
CC1=C(C(=O)N2CCCC(N3CCN(c4cccc(C(F)(F)F)c4)CC3)C2)OCCO1 (centres undefined)	none | KCNK9 block conf inactive | Kir21 sel inactive | KCNK9 uninduced inactive
COc1ccccc1C/C(N)=N/OC(=O)COc1ccc2ccccc2c1	none | KCNK9 block conf inactive | Kir21 sel inactive | KCNK9 uninduced inactive
CCOC(=O)C(C(C)=O)c1c(Br)c(O)c(O)c2c(C(=O)c3ccc(C)cc3)coc12 (centres undefined)	KCNK9 block -14.9, KCNQ1 inh 9 | KCNK9 block conf 70.5% | Kir21 sel inactive | KCNK9 uninduced 46.5%
COc1ccccc1-n1c2nc3ccccc3nc2c2c(=O)n(-c3cc(C)cc(C)c3)cnc21	KCNK9 block -8.47 | KCNK9 block conf inactive | Kir21 sel inactive | KCNK9 uninduced 25.0%
COc1cccc(CN2CC(C(=O)NCCN3CCOCC3)CCC2=O)c1 (centres undefined)	none
CNC[C@H](Cc1ccccc1)NC[C@@H](Cc1cccc2ccccc12)NCCc1ccc(C)cc1	Kir21 block -10, KCNK9 block -9.5, KCNQ1 inh 11 | KCNK9 block conf 70% | Kir21 sel 76% | KCNK9 uninduced 58%
COc1ccc(-c2noc(C3CCCN(S(=O)(=O)c4cccc(Cl)c4C)C3)n2)cc1OC (centres undefined)	KCNK9 block -12 | KCNK9 block conf 34% | Kir21 sel inactive | KCNK9 uninduced inactive
COc1ccc(-c2nc(CN3CCN(C(=O)c4ccco4)CC3)c(C)o2)c(F)c1	none
CCC(=O)Nc1ccc2c(c1)Cc1cc([N+](=O)[O-])ccc1-2	none (no result: Kir21 block, KCNK9 block, KCNQ1 inh, hERG rescue, KCNQ1 act)
Cc1ccc(S(=O)(=O)N2CCOCC2)cc1NC(=O)CSCc1c(C)noc1C	none (no result: Kir21 block, KCNK9 block, KCNQ1 inh, hERG rescue, KCNQ1 act)
CCOC(=O)N/N=C/c1cc(C)n(-c2cccc3ccccc23)c1C	KCNK9 block -8.3 | KCNK9 block conf 48% | Kir21 sel inactive | KCNK9 uninduced 36%
COc1ccc(S(=O)(=O)N(C)C[C@H]2Oc3ccc(NS(=O)(=O)c4cccs4)cc3C(=O)N([C@H](C)CO)C[C@@H]2C)cc1	none (no result: Kir21 block, KCNK9 block, KCNQ1 inh, hERG rescue, KCNQ1 act)
CC(=O)Nc1ccc(OCC(O)CN2CCN(c3ccc(F)cc3)CC2)cc1 (centres undefined)	none
NC(=O)C1(Nc2ccc(C(=O)O)cc2)CCCC1	none (no result: Kir21 block, KCNK9 block, KCNQ1 inh, hERG rescue, KCNQ1 act)
Cc1cccc(NC(=O)Nc2ccc(Cl)cc2)n1	none
CC[C@]12c3[nH]c4ccc(Cl)cc4c3CCN1C(=O)[C@@H](CC(=O)NCCc1ccccn1)C[C@@H]2C(=O)N1CCN(C(=O)c2ccco2)CC1	none (no result: Kir21 block, KCNK9 block, KCNQ1 inh, hERG rescue, KCNQ1 act)
COc1ccc(CCCC(=O)NCC(=O)N/N=C/c2cc(Cl)ccc2OC)cc1	none
COc1ccccc1NS(=O)(=O)c1cc(NC(=O)C(C)C)ccc1N1CCCCC1	KCNK9 block -10.8 | KCNK9 block conf 52.5% | Kir21 sel inactive | KCNK9 uninduced 35.0%
C[C@H](N)c1nnc(SCc2c(Cl)cccc2Cl)o1	none
CCN(CC)CCNC(=O)c1nn(-c2ccc(Cl)cc2)c2c1CCc1cc(OC)ccc1-2	none (no result: Kir21 block, KCNK9 block, KCNQ1 inh, hERG rescue, KCNQ1 act)
Cc1ccc(S(=O)(=O)N2CCCCC2)cc1C(=O)N(CCc1ccccc1)Cc1ccccc1	KCNK9 block -16 | KCNK9 block conf 79% | Kir21 sel inactive | KCNK9 uninduced 43%
Cc1ccc(C(=O)Nn2c(N)c(S(=O)(=O)c3ccc(C)cc3)c3nc4ccccc4nc32)cc1	none
CCOC(=O)C1CCCN(S(=O)(=O)c2c(C(=O)N3CCCCC3)c(C)n(C)c2C)C1 (centres undefined)	none
O=C(O)/C=C/c1ccccc1Oc1ccc(Cl)cc1Cl	none
CC(C)Oc1cccc(C(=O)C2CCCN(C(=O)c3ccc4c(c3)OCO4)C2)c1 (centres undefined)	none | KCNK9 block conf inactive | Kir21 sel inactive | KCNK9 uninduced inactive
O=C(Nc1c(S(=O)(=O)c2ccc(Cl)cc2)csc1Br)c1ccccc1Cl	KCNK9 block -10.9 | KCNK9 block conf 37.5% | Kir21 sel inactive | KCNK9 uninduced 35.0%
CCOC(=O)Cn1c(S(=O)(=O)Cc2cccc(F)c2)nc(-c2ccccc2)c1-c1ccccc1	KCNK9 block -11 | KCNK9 block conf 50% | Kir21 sel inactive | KCNK9 uninduced 30%
CCC1Oc2ccc(C)cc2N(CC(=O)N(Cc2ccc(C)o2)C2CCCC2)C1=O (centres undefined)	none | KCNK9 block conf inactive | Kir21 sel inactive | KCNK9 uninduced 34%
COc1cc2c(-c3ccc4cc[nH]c4c3)c(-c3ccc(C#N)cc3)oc(=O)c2cc1OC	none (no result: Kir21 block, KCNK9 block, KCNQ1 inh, hERG rescue, KCNQ1 act)
Cc1ccc(NC(=O)c2cc(C)n(-c3cccc(C)c3)c2C)cc1	none

Screens: PubChem, Johns Hopkins Ion Channel Center
